Test results published in ChEMBL document CHEMBL1125493, “HIV-1 neutralization and tumor cell proliferation inhibition in vitro by simplified analogues of pyrido[4,3,2-mn]thiazolo[5,4-b]acridine marine alkaloids” (J Med Chem, 1992).

Key:
[1] = Calu3 lung tumor cell proliferation inhibition by the compound in vitro at a concentration of 0.015 uM.; assay type: functional, Homo sapiens
Outline: (§1)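 Tumor cells grown in RPMI-1640 in 1% agar with 5% fetal bovine serum, exposed to the specified concentrations for 1 week. Viability was assessed against a control given distilled water in place of drug. 5-Fluorouracil served as the positive cytotoxic standard. Results are reported as concentration-dependent cell survival.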

[2] = Calu3 lung tumor cell proliferation inhibition by the compound in vitro at a concentration of 0.15 uM.; assay type: functional, Homo sapiens; outline: as §1
[3] = Calu3 lung tumor cell proliferation inhibition by the compound in vitro at a concentration of 1.5 uM.; assay type: functional, Homo sapiens; outline: as §1
COLO 320DM [4] = assay: COLO 320DM colon tumor cell proliferation inhibition by the compound in vitro at a concentration of 1.5 uM.; assay type: functional, Homo sapiens; outline: as §1
COLO 320DM [5] = assay: COLO 320DM colon tumor cell proliferation inhibition by the compound in vitro at a concentration of 0.015 uM.; assay type: functional, Homo sapiens; outline: as §1
COLO 320DM [6] = assay: COLO 320DM colon tumor cell proliferation inhibition by the compound in vitro at a concentration of 0.15 uM.; assay type: functional, Homo sapiens; outline: as §1
[7] = tested on: Human immunodeficiency virus 1; assay: Inhibitory effect against HIV-1 in human peripheral blood monocyte cells(PBMC) (EC50-22.6 ug/mL); assay type: functional, organism-based
[8] = tested on: Human immunodeficiency virus 1; assay: Inhibitory effect against HIV-1 induced cytopathic effects(HIV-1 neutralization) in MT-4 lymphocytes at a concentration of 10 ug/mL (0.0375 uM/mL).; assay type: functional
Outline: (§2)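 HIV-1 Molt IIIB (~2 × 10^4 TCID50 in 100 μL) preincubated 1 h at 37 °C with a single compound dose, then added to MT-4 cells (5 × 10^5 cells/well, 1 mL). Cultured at 37 °C, 5% CO2. Viable cells counted by trypan blue exclusion on days 4 and 7. Triplicates; % viable cells. Controls: infected cells (positive), uninfected cells (negative).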

MT4 [9] = assay: Cytotoxic effect in cultured MT-4 lymphocytes at a concentration of 100 ug/mL (0.3750 uM/mL).; assay type: functional, Homo sapiens
Outline: (§3)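 MT-4 cells at 5 × 10^4 cells/well, 1 mL total, cultured with compound diluted in RPMI 1640 with 10% FBS, 10 mM HEPES, penicillin/streptomycin and 2 mM glutamine, at 37 °C under 5% CO2. Viability was scored by trypan blue exclusion on days 4 and 7, in triplicate, as % viable cells.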

MCF7 [10] = assay: […] breast tumor cell proliferation inhibition by the compound in vitro at a concentration of 0.015 uM.; assay type: functional, Homo sapiens
Outline: (§4)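 Breast tumor cells treated with specified compound concentrations in RPMI-1640 in 1% agar with 5% FBS for 1 week. Viability compared with a control given distilled water in place of drug; 5-fluorouracil as standard cytotoxic drug. Reported as concentration-dependent cell survival.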

MCF7 [11] = assay: […] breast tumor cell proliferation inhibition by the compound in vitro at a concentration of 0.15 uM.; assay type: functional, Homo sapiens; outline: as §4
MCF7 [12] = assay: […] breast tumor cell proliferation inhibition by the compound in vitro at a concentration of 1.5 uM.; assay type: functional, Homo sapiens; outline: as §4
MT4 [13] = assay: Cytotoxic effect in cultured MT-4 lymphocytes at a concentration of 2 ug/mL (0.0076 uM/mL).; assay type: functional, Homo sapiens; outline: as §3
MT4 [14] = assay: Cytotoxic effect in cultured MT-4 lymphocytes at a concentration of 10 ug/mL (0.0375 uM/mL).; assay type: functional, Homo sapiens; outline: as §3
[15] = tested on: Human immunodeficiency virus 1; assay: Inhibitory effect against HIV-1 in human peripheral blood monocyte cells(PBMC) (EC50 ->7.44 ug/mL); assay type: functional, organism-based
[16] = tested on: Human immunodeficiency virus 1; assay: Inhibitory effect against HIV-1 induced cytopathic effects(HIV-1 neutralization) in MT-4 lymphocytes at a concentration of 100 ug/mL (0.3500 uM/mL).; assay type: functional; outline: as §2
MT4 [17] = assay: Cytotoxic effect in cultured MT-4 lymphocytes at a concentration of 100 ug/mL (0.3500 uM/mL).; assay type: functional, Homo sapiens; outline: as §3
MT4 [18] = assay: Cytotoxic effect in cultured MT-4 lymphocytes at a concentration of 10 ug/mL (0.0350 uM/mL).; assay type: functional, Homo sapiens; outline: as §3
MT4 [19] = assay: Cytotoxic effect in cultured MT-4 lymphocytes at a concentration of 2 ug/mL (0.0070 uM/mL).; assay type: functional, Homo sapiens; outline: as §3

## Cc1nc2cc3nc4ccccc4c(O)c3cc2s1.Cl
[1]
  Viability: 98%
[2]
  Viability: 36%
[3]
  Viability: 0%
COLO 320DM [4]
  Viability: 0%
COLO 320DM [5]
  Viability: 117%
COLO 320DM [6]
  Viability: 49%
[7]
  EC50: 84.6 µM
[8]
  Viability: 19.4%
MT4 [9]
  Viability: 74.3%
MCF7 [10]
  Viability: 91%
MCF7 [11]
  Viability: 38%
MCF7 [12]
  Viability: 0%
MT4 [13]
  Viability: 91.9%
MT4 [14]
  Viability: 87.2%

## Cc1nc2cc(Nc3ccccc3C(=O)[O-])ccc2s1.[Na+]
[15]
  EC50: 26 µM
[16]
  Viability: 18.2%
MT4 [17]
  Viability: 93.3%
MT4 [18]
  Viability: 92.6%
MT4 [19]
  Viability: 87.5%
